Here are results for 95 molecules from PubChem BioAssay AID573 (SRMLSC, 2007).

The campaign covered roughly 65,000 compounds. About 1,400 (2.2%) were called active. This is one part of a sample in which actives are shown more often than they occur. Unmarked numbers belong to inactive results.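 How the source made its calls: active means growth inhibition at or above a cutoff equal to the mean over every tested compound plus 3 SD (cut at about 60% in these data); inactive means the rest.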

This assay in a line: E. coli ΔtolC antibacterial growth inhibition – strain BW25113 ΔtolC::kan, 384-well, primary screen (AID 573).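 Further: growth measured after 20 h incubation at 37 °C.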 The note with it: E. coli BW25113 tolC mutant growth, OD615; hits give high values; screened at 10 µM (by protocol). Summed up: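 Test system – E. coli BW25113 ΔtolC::kan, tolC deletion mutant strain · Detection – OD at 615 nm · Buffer or medium – LB with kanamycin 50 µg/mL · Times – 20 h compound exposure of bacteria at 37 °C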
For `COc1ccccc1N1CCN(C(=O)c2cc(-c3ccc(Cl)c(Cl)c3)on2)CC1`, the growth inhibition is -3.17%.

As to `CS(=O)(=O)NCc1ccc(C(=O)NCc2ccccc2)cc1`, the growth inhibition is -9.06%.

In the case of `CCOC(=O)N1CCN(C(=O)c2cn(C)c3ccc(S(=O)(=O)N4CCCC4)cc3c2=O)CC1`, the growth inhibition is -22.7%.

With `COC(=O)c1ccc2c(c1)S(=O)(=O)NC(=NCCCN1CCOCC1)S2`, the growth inhibition was -18.4%.

In the case of `COc1ccccc1-c1cc(C(=O)N2CCCCC2)no1`, the growth inhibition was 7.63%.

For the molecule `CCCC(=O)N1c2ccccc2NC2=C(C(=O)CCC2)C1c1ccc(F)cc1` (stereo not given), the growth inhibition is 55.5%.

For `O=C(Nc1ccc2c(c1)OCO2)C1CC(c2c(F)cccc2Cl)=NO1` (stereo not given), the growth inhibition was 18%.

Take `CCOC(=O)C1CCN(C(=O)c2oc3ccc(S(=O)(=O)N4CCCCCC4)cc3c2C)CC1`: the growth inhibition is 77.3% (active).

As to `CCS(=O)(=O)n1nc(-c2ccc(OC)cc2)nc1SC`, the growth inhibition was 2.8%.

In the case of `COc1cc(-c2noc(C3CCCN(S(=O)(=O)c4cccc(Cl)c4)C3)n2)cc(OC)c1OC` (stereo not given), the growth inhibition was 35.2%.

In the case of `N#CCCN1CCN(S(=O)(=O)c2ccc(S(=O)(=O)NC3CCCCC3)cc2)CC1`, the growth inhibition is -0.61%.

Take `COc1ccc(Nc2cc(C)nc(-n3nc(C)cc3C)n2)cc1`: the growth inhibition was 17.6%.

Turning to `CCCn1c(=O)c2[nH]c(C3CCCC3)nc2n(CCC)c1=O`, the growth inhibition was 5.97%.

Turning to `COCc1cc(C)nc(SCC(=O)Nc2cccc(C)c2)c1C#N`, the growth inhibition was -0.31%.

Turning to `Cn1c(=O)c2c(nc(Br)n2CCSc2nc3ccccc3o2)n(C)c1=O`, the growth inhibition was 4.61%.

In the case of `CCOc1ccc(CC(=O)Nc2ccc(S(=O)(=O)Nc3cc(C)on3)cc2)cc1OCC`, the growth inhibition was 4.16%.

As to `Cc1ccc(F)cc1NC(=O)c1cccc(N(C)C)c1`, the growth inhibition was -26.6%.

`O=C(CN1CCN(c2nc(-c3ccccc3)cs2)CC1)NCc1ccc2c(c1)OCO2`: the growth inhibition is 50%.

For the molecule `C=CCSc1nc2c(c(=O)[nH]1)C(C(C)C)C(C#N)=C(N)O2` (stereo not given), the growth inhibition is 0.15%.

As for `COc1c(F)c(F)c(-c2csc(N)n2)c(F)c1F`, the growth inhibition is 9.92%.

On to `Cn1c(=O)[nH]c(=O)c2c1nc(N(CCO)Cc1ccccc1)n2Cc1ccccc1Cl`, for which the growth inhibition is 0.78%.

For the molecule `CCCCc1nc2ccccc2c(=O)n1NC(=O)c1c(O)c2cccc3c2n(c1=O)CC3`, the growth inhibition is 34.2%.

On to `COc1cccc(NC(=O)Nc2nnc(N3CCCCC3C)s2)c1` (stereo not given), for which the growth inhibition is 61.5% (active).

On to `C=CCn1c(N)c(C(=O)OCC(C)C)c2nc3ccccc3nc21`, for which the growth inhibition was 30.8%.

For `Cc1cccc(NC(=O)CSC(N)=O)c1C`, the growth inhibition was -15.7%.

`c1ccc(Nc2nc(-c3ccncc3)cs2)nc1`: the growth inhibition is -16.7%.

For `CCOC(=O)C1C(=O)NC(N2CCN(c3ccccc3)CC2)=NC1c1ccco1` (stereo not given), the growth inhibition was -7.5%.

As to `COc1ccc(N2CCN(Cc3cc(=O)oc4ccc5ccccc5c34)CC2)cc1`, the growth inhibition was 11.6%.

As for `O=C(NCc1ccco1)C1CCCN(S(=O)(=O)c2cccc3nonc23)C1` (stereo not given), the growth inhibition is -21.5%.

Turning to `O=C(Nc1ccc(-c2nnc(-c3ccccc3)o2)cc1)c1ccc(Br)o1`, the growth inhibition was -0.33%.

As for `O=C(CC1Oc2ccccc2NC1=O)NCCCN1CCN(Cc2ccccc2)CC1` (stereo not given), the growth inhibition is -13.8%.

As to `COc1ccc(C2N=C(N)N=C(N)N2c2ccccc2)cc1OC` (stereo not given), the growth inhibition was 4.96%.

As to `CCN1CCCC1CNc1ncnc2c1[nH]c1ccc(F)cc12` (stereo not given), the growth inhibition is 3.38%.

For the molecule `CC1(c2ccccc2Cl)NC(=O)N(CC(=O)NC(=O)NCc2ccco2)C1=O` (stereo not given), the growth inhibition was -3.76%.

For `CCOC(=O)C1=C(C)NC(C)=C(C(=O)OCC)C1C1=COCCO1`, the growth inhibition is 5.25%.

On to `COc1ccc(OC)c2sc(NC(=O)C3COc4ccccc4O3)nc12` (stereo not given), for which the growth inhibition is 70.5% (active).

Regarding `Cc1cccc(NC(=O)COc2ccc(Br)cc2C)n1`, the growth inhibition was 8.04%.

Turning to `Cc1nc(SCC(=O)Nc2cc(C)on2)c2c3c(sc2n1)CCCC3`, the growth inhibition is 12.3%.

For `COC(=O)CNS(=O)(=O)c1ccc(Cc2ccc(S(=O)(=O)NCC(=O)OC)cc2)cc1`, the growth inhibition is 69.7% (active).

With `CC(=O)N1C(=O)C2(Nc3ccccc3N2)c2ccccc21`, the growth inhibition is -14%.

For `CC1CCCC(C)N1C(=O)CN1CCN(c2nc(-c3ccc(F)cc3)cs2)CC1` (stereo not given), the growth inhibition is 100% (active).

In the case of `CCCOC(=O)C1=C(C)NC2=C(C(=O)C(C(=O)OC)C(C)C2)C1c1ccc(N(C)C)cc1` (stereo not given), the growth inhibition was 16%.

Turning to `Cc1nc2c(C(=O)NCc3ccc4c(c3)OCO4)c[nH]n2c(=O)c1Cc1ccccc1F`, the growth inhibition was 100% (active).

On to `Cc1ccc(S(=O)(=O)N2CCC(C(=O)N[C@@H](C)C(=O)NCCc3ccccc3)CC2)cc1`, for which the growth inhibition is -5.94%.

Consider `CC(C)C(=O)N1CCN(c2nc(-c3ccccc3)c3c(c2C#N)CC(C)(C)OC3)CC1`, for which the growth inhibition is 4.78%.

As for `COc1ccc2c3c(c(=O)oc2c1OCC(=O)C(C)(C)C)CCCC3`, the growth inhibition was 10.7%.

For `CCN1CCN(C(=O)CN(C)S(=O)(=O)c2ccc(OC)cc2)CC1`, the growth inhibition was 8.07%.

In the case of `O=C(O)C1CC=CCC1C(=O)NCCc1ccccc1` (stereo not given), the growth inhibition was -21.4%.

Turning to `CC(C(=O)N1CCOCC1)N1c2cccc3cccc(c23)S1(=O)=O` (stereo not given), the growth inhibition was -2.26%.

As to `COc1ccccc1N1CCN(C(=O)CN(Cc2ccc(Cl)cc2)S(C)(=O)=O)CC1`, the growth inhibition was 25.9%.

For `CCOC(=O)c1ccc(NC(=O)CS(=O)(=O)c2cn(CC)c3ccccc23)cc1`, the growth inhibition is 12.6%.

For the molecule `CCCC(C(=O)N1CCOCC1)N1C(=O)C2C3C=CC(C3)C2C1=O` (stereo not given), the growth inhibition was -13.1%.

With `CC(C)OCCCNc1ncnc2c1[nH]c1ccc(F)cc12`, the growth inhibition is 96.2% (active).

Consider `COc1cccc(N(C(=O)c2ccn[nH]2)C2(C(=O)Nc3c(C)cccc3C)CCCCC2)c1`, for which the growth inhibition is 30.5%.

Take `O=C(CSc1nnc(-c2ccccc2)o1)N1CCOCC1`: the growth inhibition is -8.06%.

Take `Cc1cccc(C(=O)Nc2ccc(CC(=O)O)cc2)c1`: the growth inhibition was -16%.

With `COc1ccc(-c2cc(C(F)(F)F)nc(SCCC(=O)NCc3ccco3)n2)cc1`, the growth inhibition is -9.96%.

Turning to `COc1ccc(-n2c(SCC(=O)OC(C)C)nnc2-c2ccccn2)cc1`, the growth inhibition is 4.58%.

With `CCSC1=C(C#N)C(=O)n2c1cc1c2CCCC1`, the growth inhibition was 11.6%.

In the case of `O=C(Nc1nnc(-c2ccc(Cl)cc2)o1)c1ccccc1Br`, the growth inhibition is 100% (active).

Turning to `Cc1cc(C(F)(F)F)c(C#N)c(SCC(=O)NC2CC2)n1`, the growth inhibition was 16.2%.

For the molecule `Clc1cccc(-c2nc3nc4ccccc4nc3n2Cc2ccco2)c1`, the growth inhibition was 68% (active).

For the molecule `O=C(COC(=O)c1ccc(Oc2ccccc2)cc1)Nc1nnc(-c2ccccc2)o1`, the growth inhibition is 100% (active).

Consider `CCOC(=O)c1cc2cc(-c3c(C(=O)OCC)oc4cc(O)cc(O)c4c3=O)ccc2o1`, for which the growth inhibition is 87.4% (active).

For the molecule `O=C1CCCN1CCCNc1ncnc2c1[nH]c1ccccc12`, the growth inhibition is -26.6%.

Regarding `CCCCC(=O)N(c1ccc(OC)cc1)C1C=CS(=O)(=O)C1` (stereo not given), the growth inhibition was -9.87%.

Turning to `COc1ccc2c(c1)OC(O)(C(F)(F)C(F)F)CC2=O` (stereo not given), the growth inhibition is 100% (active).

As to `CCOC(=O)c1c(NC(=O)CSc2nnc(CN3CCOCC3)n2C)sc2c1CCCC2`, the growth inhibition was 5.6%.

In the case of `Cc1nc2c(c(=O)n1Cc1ccco1)c1nc3ccccc3nc1n2Cc1ccccc1`, the growth inhibition was 14.7%.

In the case of `c1ccc2[nH]c(NCCN3CCOCC3)nc2c1`, the growth inhibition was -17.2%.

Consider `Clc1ccc(Nc2nc(-c3cccs3)cs2)nc1`, for which the growth inhibition was 81.1% (active).

Consider `C=CCn1c(SCc2nnc(-c3ccccc3)o2)nnc1C(O)c1ccccc1` (stereo not given), for which the growth inhibition was 0.17%.

Turning to `CCOC(=O)c1c(-n2cnnn2)sc(C)c1C`, the growth inhibition was 1.46%.

`COc1cccc(N(CC(=O)NC2CCCC2)C(=O)Cn2nnc(-c3ccc(C)cc3)n2)c1`: the growth inhibition is -7.48%.

On to `C=CCNC(=O)CCCOc1cccc(C)c1`, for which the growth inhibition is -3.22%.

On to `CCOC(=O)c1cc2sccc2n1Cc1ccc(C#N)cc1`, for which the growth inhibition is 62.5% (active).

For `COc1cccc(NC(=O)CN(C)S(=O)(=O)c2ccc(C)cc2)c1`, the growth inhibition was 13.3%.

For `C=CCn1c(N)c(S(=O)(=O)c2cccs2)c2nc3ccccc3nc21`, the growth inhibition was 26.6%.

For `O=C(CSc1nnc(-c2ccco2)n1CC1CCCO1)c1ccccc1` (stereo not given), the growth inhibition is -11.9%.

On to `Cc1ccccc1OCC(=O)Nc1ccc(N2CCN(C(=O)C(C)C)CC2)c(Cl)c1`, for which the growth inhibition was 42.8%.

`COc1ccccc1N1CCN(C(=O)c2cc3c(-c4ccc(Cl)cc4)nn(C)c3s2)CC1`: the growth inhibition is 14.7%.

As for `CCOC(=O)N1CCN(S(=O)(=O)c2ccc(C(=O)Nc3ccc(F)cc3F)cc2)CC1`, the growth inhibition was -4.51%.

In the case of `CCCN(CCC)C(=O)C1c2ccccc2Oc2ccccc21`, the growth inhibition was 17.6%.

Take `COc1cc(C2C(C(=O)c3ccc(C)o3)=C(O)C(=O)N2CCc2ccccc2)ccc1O` (stereo not given): the growth inhibition was 5.33%.

For the molecule `O=c1c(-c2ccccc2)coc2c(CN3CCOCC3)c(O)ccc12`, the growth inhibition is -9.34%.

Take `CCN=C1SC(CC(=O)Nc2ccc(C)cc2)C(=O)N1CC` (stereo not given): the growth inhibition is -9.63%.

As for `CCOc1ccc2nc(N3CCCN(C(=O)Nc4ccccc4C)CC3)c(C#N)cc2c1`, the growth inhibition was 62.3% (active).

In the case of `CC(=O)c1sc2nc(SCC(=O)N3CCCCC3)[nH]c(=O)c2c1C`, the growth inhibition is 8.81%.

Consider `O=C(CCCCn1c(=O)[nH]c2ccccc2c1=O)NCc1ccc2c(c1)OCO2`, for which the growth inhibition was 1.02%.

In the case of `COc1ccc(CCNS(=O)(=O)c2ccc(F)cc2)cc1OC`, the growth inhibition was -5.35%.

As for `COc1ccc(C(C(O)C(=O)c2c[nH]c3ccccc23)N2CCN(c3ccccc3)CC2)cc1` (stereo not given), the growth inhibition is 72.1% (active).

Regarding `CC(C)CNC(=O)c1cc(-c2ccc(Br)cc2)on1`, the growth inhibition was 1.43%.

As to `COc1ccc(N2CC(C)Cn3c2nc2c3c(=O)n(Cc3ccccc3F)c(=O)n2C)c(OC)c1` (stereo not given), the growth inhibition is 13.4%.

Regarding `CC(C)Cc1cc(C(=O)Nc2cc(Br)ccc2O)no1`, the growth inhibition was 80.4% (active).

With `C=C(C)COc1ccc(-c2n[nH]c(C)c2-c2ccccc2)c(O)c1`, the growth inhibition was 95.4% (active).
